Data on 12 compounds can be found in article PMC4516694 (Bioorganic & medicinal chemistry, 2015).

Series [1] has as its target T1, transfected human CRF1 receptors in HEK293T cells (Homo sapiens, UniProt P34998).
T1 sequence (P34998 24-415): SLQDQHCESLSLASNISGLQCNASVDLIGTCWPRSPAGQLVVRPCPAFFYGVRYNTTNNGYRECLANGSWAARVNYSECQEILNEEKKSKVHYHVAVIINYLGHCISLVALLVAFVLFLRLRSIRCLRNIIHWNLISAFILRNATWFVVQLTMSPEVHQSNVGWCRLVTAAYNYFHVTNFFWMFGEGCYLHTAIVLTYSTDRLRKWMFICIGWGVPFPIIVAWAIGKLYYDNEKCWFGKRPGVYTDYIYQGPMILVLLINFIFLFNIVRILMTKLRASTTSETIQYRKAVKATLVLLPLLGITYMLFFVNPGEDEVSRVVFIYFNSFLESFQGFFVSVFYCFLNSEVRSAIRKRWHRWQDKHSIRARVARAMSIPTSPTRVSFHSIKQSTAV
The experiment in a line: In vitro competition binding assay at 23 °C vs. [125I]-Tyr0-sauvagine. As to conditions: for Ki: Ki (nM) ± SEM, vs. [125I]-Tyr0-sauvagine, HEK293T cell membranes. The gist of the method:
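Human CRF1 plasmid transiently lipofected into HEK293T (DMEM, 10% FBS, grown to 75% confluency); cells harvested 48 h post-transfection; membranes homogenized in pH 7.2 HEPES/MgCl2/EGTA/BSA/aprotinin buffer. ~80 pM [125I]sauvagine plus test compound (10−13–10−5 M final), 2 h, 23 °C; filtered over polyethyleneamine-soaked filters and cold-washed. Triplicates; Ki by one-site competition fit (Kd 0.5 nM); ratios from Ki values.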

Series [2] has as its system CRF1 receptor. Description: Non-human primate microPET imaging. In kind it is in vivo, male cynomolgus monkey. As to conditions: anesthetized cynomolgus monkey. The gist of the method:
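Male cynomolgus monkey on a Siemens MicroPET Focus 220. A Co-57 point-source transmission scan was used for attenuation correction. F-18 radiotracer given by saphenous vein injection, then dynamic imaging for 120 min.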

Series [3] addresses CRF1 receptor. To be noted: read-out: Ki, previously reported value; cited from earlier work.
A further series in a line: Rat microPET imaging. In kind it is in vivo, male Sprague-Dawley rat. As to conditions: anesthetized rat. The gist of the method: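 One male Sprague-Dawley rat on an Inveon microPET/CT: isoflurane induction at 3–4%, maintained at 1–1.5% by nose cone. Prone, warmed with circulating air; Co-57 transmission scan for attenuation correction. F-18 radiotracer given by tail vein injection, then dynamic imaging for 60 min.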

Broadly, the Ki is a dissociation constant, usually derived from enzyme kinetics or from competition with a known ligand. As for `Cc1cc(N(C)CCOCCF)n2nc(C)c(-c3ccc(Cl)cc3Cl)c2n1` [Compound 26, 3-(2,4-dichlorophenyl)-N-(2-(2-fluoroethoxy)ethyl)-N,2,5-trimethylpyrazolo[1,5-a]pyrimidin-7-amine], in series [1] (23 °C), the “decrease in affinity relative to compounds 27, 28, 29 and 30” value is at least 10 fold; the Ki came to 12.4 ± 1.06 nM. In addition, in series [1] (ratio of Ki values, Table 1), the “fold loss of affinity relative to 29” value was ~ 26 fold, the “fold loss of affinity upon changing 28 to 26” value is about 12 fold and the “fold lower binding affinity than 27 or 28” value is given as 10 – 12 fold.
As to `[2H]C([2H])([18F])C([2H])([2H])C([2H])([2H])C([2H])([2H])N(C)c1cc(C)nc2c(-c3ccc(Cl)cc3Cl)c(C)nn12` [[^18F]28-d8, 3-(2,4-dichlorophenyl)-N-(4-[^18F]fluorobutyl-1,1,2,2,3,3,4,4-d8)-N,2,5-trimethylpyrazolo[1,5-a]pyrimidin-7-amine], in the series with CRF1 receptor [2] (microPET TACs), the “brain uptake and washout compared with the other radiotracers” value is “very similar to that of [^18F]28”; the “radioactivity uptake in the skull and sphenoid region / defluorination” value is “reduced somewhat relative to [^18F]28 but defluorination was not completely prevented”.
`CCCN(CCC)c1cc(C)nc2c(-c3ccc(Cl)cc3Cl)c(C)nn12` [Compound 21, 3-(2,4-dichlorophenyl)-2,5-dimethyl-N,N-dipropylpyrazolo[1,5-a]pyrimidin-7-amine]: in series [1] (23 °C), the affinity corresponds to a Ki of 0.47 ± 0.08 nM.
For the compound `Cc1cc(N(C)CCOCC[18F])n2nc(C)c(-c3ccc(Cl)cc3Cl)c2n1` [[^18F]26, 3-(2,4-dichlorophenyl)-N-(2-(2-[^18F]fluoroethoxy)ethyl)-N,2,5-trimethylpyrazolo[1,5-a]pyrimidin-7-amine], in the series on CRF1 receptor [2] (microPET TACs), the “brain uptake and washout compared with the other radiotracers” value was “entered the brain more rapidly and washed out more rapidly”; the “radioactivity uptake in the skull and sphenoid region / defluorination” value is “rapid uptake and then a steady washout”.
For `CCN(CCOCC[18F])c1cc(C)nc2c(-c3ccc(Cl)cc3Cl)c(C)nn12` [[^18F]27, 3-(2,4-dichlorophenyl)-N-ethyl-N-(2-(2-[^18F]fluoroethoxy)ethyl)-2,5-dimethylpyrazolo[1,5-a]pyrimidin-7-amine], in the series on CRF1 receptor [2] (microPET TACs), the “radioactivity uptake in the skull and sphenoid region / defluorination” value was “rapid uptake and then a steady washout”; the “specific binding in brain (high vs low CRF1 receptor density regions)” value is reported as “little or no specific binding”; the “time of peak brain uptake” value fell in the range of 5 to 15 min.
With `CCN(CCOCCF)c1cc(C)nc2c(-c3ccc(Cl)cc3Cl)c(C)nn12` [Compound 27, 3-(2,4-dichlorophenyl)-N-ethyl-N-(2-(2-fluoroethoxy)ethyl)-2,5-dimethylpyrazolo[1,5-a]pyrimidin-7-amine], in series [1] (23 °C), the Ki was 1.17 ± 0.07 nM. Also, the “fold loss of affinity relative to 29” value in series [1] (ratio of Ki values, Table 1) is reported as ~ 2.5 fold.
`Cc1cc(N(C)CCCCF)n2nc(C)c(-c3ccc(Cl)cc3Cl)c2n1` [Compound 28, 3-(2,4-dichlorophenyl)-N-(4-fluorobutyl)-N,2,5-trimethylpyrazolo[1,5-a]pyrimidin-7-amine] showed a Ki in series [1] (23 °C) of 1.07 ± 0.21 nM. Besides, in series [1] (ratio of Ki values, Table 1), the “fold loss of affinity relative to 29” value is ~ 2.3 fold.
Turning to `Cc1cc(N(CCF)CCCCF)n2nc(C)c(-c3ccc(Cl)cc3Cl)c2n1` [Compound 30, 3-(2,4-dichlorophenyl)-N-(4-fluorobutyl)-N-(2-fluoroethyl)-2,5-dimethylpyrazolo[1,5-a]pyrimidin-7-amine], in series [1] (23 °C), the Ki was 0.59 ± 0.04 nM.
The same measure, in the same setting: next, `CCN(CCCCF)c1cc(C)nc2c(-c3ccc(Cl)cc3Cl)c(C)nn12` [Compound 29, 3-(2,4-dichlorophenyl)-N-ethyl-N-(4-fluorobutyl)-2,5-dimethylpyrazolo[1,5-a]pyrimidin-7-amine]: 0.47 ± 0.1 nM.
Consider `CCCCN(CC)c1cc(C)nc2c(-c3ccc(Cl)cc3Cl)c(C)nn12` [Compound 22, N-butyl-3-(2,4-dichlorophenyl)-N-ethyl-2,5-dimethylpyrazolo[1,5-a]pyrimidin-7-amine], for which the Ki at CRF1 receptor [3] was 0.9 ± 0.1 nM; in series [1] (23 °C) it was 0.46 ± 0.06 nM.
`Cc1cc(N(C)CCCC[18F])n2nc(C)c(-c3ccc(Cl)cc3Cl)c2n1` [[^18F]28, 3-(2,4-dichlorophenyl)-N-(4-[^18F]fluorobutyl)-N,2,5-trimethylpyrazolo[1,5-a]pyrimidin-7-amine]: the brain penetrance entry with CRF1 receptor [2] (microPET) is “brain penetrance was achieved”. Further, in the series with CRF1 receptor [2] (microPET TACs), the “radioactivity uptake in the skull and sphenoid region / defluorination” value is “high radioactivity uptake in the skull, and sphenoid bone and/or sphenoid sinus, suggests defluorination”; the “specific binding in brain (high vs low CRF1 receptor density regions)” value is recorded as “little or no specific binding”. Also, in the series “Rat microPET imaging” (at 3 min, tail vein injection), the “liver uptake (SUV)” value stood at 5.4 SUV. Besides, the “brain uptake (SUV)” value in “Rat microPET imaging” (at 5 min, tail vein injection) came to 2 SUV. Further, in “Rat microPET imaging” (microPET), the brain penetrance result is on record as “brain penetrance was achieved” and the “stability to defluorination (bone visualization)” value was “stable to defluorination”.
On to `CCN(CCCC[18F])c1cc(C)nc2c(-c3ccc(Cl)cc3Cl)c(C)nn12` [[^18F]29, 3-(2,4-dichlorophenyl)-N-ethyl-N-(4-[^18F]fluorobutyl)-2,5-dimethylpyrazolo[1,5-a]pyrimidin-7-amine], for which, in the series on CRF1 receptor [2] (microPET TACs), the “brain uptake and washout compared with the other radiotracers” value is on record as “the overall amount of uptake was less”; the “radioactivity uptake in the skull and sphenoid region / defluorination” value was “less than that of [^18F]28 and [^18F]28-d8”. The “fold stronger binding affinity relative to [18F]28” value in series [1] is reported as ~ 2 fold.
